Where a SMILES comes first, the peptide text is derived from it. [ ]: non-standard residue; d: D form. Sar = CNCC(=O)O
Columns and labels:
Capan-2 cell homogenates = assay: Enzymatic stability in Capan-2 cell homogenate; type: in vitro ADME, human; conditions: 500 μg/mL protein, 37 °C, mean ± SD, n = 3
Caco-2 cell homogenates = assay: Enzymatic stability in Caco-2 cell homogenate; type: in vitro ADME, human; conditions: 500 μg/mL protein, 37 °C, mean ± SD, n = 3
PEPT1 [1] = molecular target: T1, PEPT1 (Homo sapiens, UniProt P46059); assay: [3H]Gly-Sar uptake inhibition in AsPC-1 cells; type: cell-based
T1 sequence (P46059 1-708): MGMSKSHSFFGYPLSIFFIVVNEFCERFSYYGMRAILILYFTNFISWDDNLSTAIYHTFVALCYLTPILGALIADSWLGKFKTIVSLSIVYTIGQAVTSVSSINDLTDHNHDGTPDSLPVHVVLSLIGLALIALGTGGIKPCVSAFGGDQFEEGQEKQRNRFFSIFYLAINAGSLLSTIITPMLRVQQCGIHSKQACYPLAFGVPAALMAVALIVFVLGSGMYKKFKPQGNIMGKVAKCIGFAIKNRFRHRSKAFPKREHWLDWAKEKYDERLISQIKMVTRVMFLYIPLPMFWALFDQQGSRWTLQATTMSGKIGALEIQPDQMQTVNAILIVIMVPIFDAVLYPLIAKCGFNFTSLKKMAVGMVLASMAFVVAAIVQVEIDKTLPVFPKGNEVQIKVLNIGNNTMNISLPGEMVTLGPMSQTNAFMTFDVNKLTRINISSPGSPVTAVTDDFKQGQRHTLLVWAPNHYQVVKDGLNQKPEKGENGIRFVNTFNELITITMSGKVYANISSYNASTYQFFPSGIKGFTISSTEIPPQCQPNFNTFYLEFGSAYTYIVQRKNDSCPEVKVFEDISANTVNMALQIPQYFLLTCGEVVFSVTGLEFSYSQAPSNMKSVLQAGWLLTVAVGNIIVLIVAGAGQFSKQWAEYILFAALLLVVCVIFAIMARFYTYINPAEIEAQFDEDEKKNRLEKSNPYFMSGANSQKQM

[2] = Stability in human plasma; type: in vitro ADME; conditions: undiluted human plasma, 37 °C; mean ± SD, n = 3
PEPT1 [3] = molecular target: T1, PEPT1; assay: [3H]Gly-Sar uptake inhibition in Caco-2 cells; type: cell-based
AsPC-1 cell homogenates = assay: Enzymatic stability in AsPC-1 cell homogenate; type: in vitro ADME, human; conditions: 500 μg/mL protein, 37 °C, mean ± SD, n = 3
thymidine phosphorylase = molecular target: T2, thymidine phosphorylase (Homo sapiens, UniProt P19971); assay: Resistance to metabolism by thymidine phosphorylase; type: in vitro ADME; conditions: 200 μM substrate, TP 2.0 ng/μL, phosphate buffer pH 7.0, 37 °C; mean ± SD, n = 3
T2 sequence (P19971 11-482): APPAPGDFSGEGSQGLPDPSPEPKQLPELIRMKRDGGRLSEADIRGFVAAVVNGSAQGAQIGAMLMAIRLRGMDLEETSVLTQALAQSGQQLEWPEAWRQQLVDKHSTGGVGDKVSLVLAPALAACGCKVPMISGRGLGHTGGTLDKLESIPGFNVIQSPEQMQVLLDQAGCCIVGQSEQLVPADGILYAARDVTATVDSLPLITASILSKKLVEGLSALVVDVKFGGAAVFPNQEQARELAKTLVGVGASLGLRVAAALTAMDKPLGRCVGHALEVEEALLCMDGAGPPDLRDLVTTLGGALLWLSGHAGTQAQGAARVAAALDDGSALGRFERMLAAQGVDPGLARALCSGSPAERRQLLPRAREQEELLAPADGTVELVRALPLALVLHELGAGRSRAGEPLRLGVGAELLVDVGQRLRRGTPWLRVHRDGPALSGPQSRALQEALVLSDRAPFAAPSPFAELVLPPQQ

Chemical stability = type: physicochemical; conditions: pH 7.4 phosphate buffer, 37 °C; mean ± SD, n = 3
PEPT1 [4] = molecular target: T1, PEPT1; assay: [3H]Gly-Sar uptake inhibition in Capan-2 cells; type: cell-based
Capan-2 cell monolayers = assay: Apical-to-basolateral permeability across Capan-2 monolayers; type: in vitro ADME, human; conditions: 1 mM verapamil (efflux pump inhibitor); data not shown
[5] = Apical-to-basolateral permeability across Caco-2 monolayers; type: in vitro ADME; conditions: human
AsPC-1 cells = assay: Cell proliferation; type: cell-based; conditions: Homo sapiens, ASPC1, pH 6, read-out: GI50 AsPC-1
Method in brief: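 AsPC-1 cells (passages 63-65) were grown antibiotic-free in RPMI-1640 with 10% FBS, seeded at 125,000 cells/well and left 24 h. They were washed with pH 6.0 uptake buffer and exposed 2 h at 37 °C to test compound (2-fold dilutions, 4 to 0.25 mmol/L, in that buffer); buffer alone served as 100% viability. Cells were washed twice and recovered 24 h in medium.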

Capan-2 cells = assay: Cell proliferation; type: cell-based; conditions: Homo sapiens, Capan-2, pH 6, read-out: GI50 Capan-2
Method in brief: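 Capan-2 cells (passages 50-54) in antibiotic-free RPMI-1640 plus 10% FBS were plated at 125,000 per well and allowed 24 h to attach. After a rinse with pH 6.0 uptake buffer, they received test compound in the same buffer (twofold series, 4 to 0.25 mmol/L; buffer-only wells as 100% viability) for 4 h at 37 °C. Two washes and 24 h recovery in medium followed.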

[6] = read-out: IC50 [3H]Gly-Sar uptake inhibition AsPC-1, AsPC-1 cells, 10 μmol/L Gly-Sar, 30 min, mean ± SD, n = 3
[7] = read-out: IC50 [3H]Gly-Sar uptake inhibition Caco-2, Caco-2 cells, 10 μmol/L Gly-Sar, 30 min, mean ± SD, n = 3
[8] = read-out: IC50 [3H]Gly-Sar uptake inhibition Capan-2, Capan-2 cells, 10 μmol/L Gly-Sar, 30 min, mean ± SD, n = 3

| Compound | t1/2 cell homogenates Capan-2 (Capan-2 cell homogenates) | t1/2 cell homogenates Caco-2 (Caco-2 cell homogenates) | IC50 (PEPT1 [1]; [6]) | t1/2 human plasma [2] | IC50 (PEPT1 [3]; [7]) | t1/2 cell homogenates AsPC-1 (AsPC-1 cell homogenates) | t1/2 in the presence of thymidine phosphorylase (thymidine phosphorylase) | t1/2 buffer pH 7.4 (Chemical stability) | IC50 (PEPT1 [4]; [8]) | effect of verapamil on permeability in Capan-2 cells (Capan-2 cell monolayers) | IC50 (PEPT1 [1]) | IC50 (PEPT1 [3]) | Papp at 2 h, 0.1 mM [5] | GI50 (AsPC-1 cells) | IC50 (PEPT1 [4]) | GI50 (Capan-2 cells) |
| --- | --- | --- | --- | --- | --- | --- | --- | --- | --- | --- | --- | --- | --- | --- | --- | --- |
| NCC(=O)OC[C@H]1O[C@@H](n2cc(F)c(=O)[nH]c2=O)C[C@@H]1O [5′-L-glycyl-floxuridine] | 49.7 ± 5.6 min | 24.1 ± 2.0 min | 2710 ± 530 µM | 72.1 ± 15.0 min | 2280 ± 590 µM | 27.6 ± 5.8 min | 250 ± 54 min | 85.5 ± 3.2 min | 2790 ± 80 µM | – | – | – | – | – | – | – |
| CC[C@H](C)[C@H](N)C(=O)OC[C@H]1O[C@@H](n2cc(F)c(=O)[nH]c2=O)C[C@@H]1O [5′-L-isoleucyl-floxuridine] | 139.9 ± 15.3 min | 192.3 ± 31.8 min | 4120 ± 1750 µM | 271.4 ± 3.2 min | 720 ± 30 µM | 198.0 ± 70.2 min | >500 min | 1194.5 ± 660.6 min | 2380 ± 120 µM | – | – | – | – | – | – | – |
| CC(C)[C@H](N)C(=O)OC[C@H]1O[C@@H](n2cc(F)c(=O)[nH]c2=O)C[C@@H]1O [5′-L-valyl-floxuridine] | 5.2 ± 2.4 min | 9.4 ± 0.5 min | 2910 ± 380 µM | 131.5 ± 54.1 min | 1880 ± 180 µM | 18.7 ± 6.7 min | – | 304.0 ± 33.3 min | 2410 ± 280 µM | – | – | – | – | – | – | – |
| O=c1[nH]c(=O)n([C@H]2C[C@H](O)[C@@H](CO)O2)cc1F [floxuridine, 5-fluoro-2′-deoxyuridine, reference compound] | – | – | – | – | – | – | – | – | – | – | 6630 ± 1520 µM | 8430 ± 2660 µM | 0.69 ± 0.1 ×10⁻⁶ cm/s | > 4000 µM | 16100 ± 6710 µM | > 4000 µM |
| NCC(=O)N1CCC[C@H]1C(=O)O [glycylproline (Gly-Pro), glycylproline] (H-Gly-Pro-OH) | – | – | – | – | – | – | – | – | – | – | – | – | – | – | – | 29500 ± 6500 µM |
| CN(CC(=O)O)C(=O)CN [glycylsarcosine (Gly-Sar), glycylsarcosine] (H-Gly-[Sar]-OH) | – | – | – | – | – | – | – | – | – | – | – | – | – | – | – | 25700 ± 8100 µM |

The next lines start with results.

| t1/2 cell homogenates Capan-2 (Capan-2 cell homogenates) | t1/2 cell homogenates Caco-2 (Caco-2 cell homogenates) | IC50 (PEPT1 [1]; [6]) | t1/2 human plasma [2] | IC50 (PEPT1 [3]; [7]) | t1/2 cell homogenates AsPC-1 (AsPC-1 cell homogenates) | t1/2 in the presence of thymidine phosphorylase (thymidine phosphorylase) | t1/2 buffer pH 7.4 (Chemical stability) | IC50 (PEPT1 [4]; [8]) | effect of verapamil on permeability in Capan-2 cells (Capan-2 cell monolayers) | IC50 (PEPT1 [1]) | IC50 (PEPT1 [3]) | Papp at 2 h, 0.1 mM [5] | GI50 (AsPC-1 cells) | IC50 (PEPT1 [4]) | Compound | GI50 (Capan-2 cells) |
| --- | --- | --- | --- | --- | --- | --- | --- | --- | --- | --- | --- | --- | --- | --- | --- | --- |
| 56.2 ± 12.8 min | 57.6 ± 9.3 min | 1030 ± 80 µM | 76.0 ± 14.1 min | 2880 ± 10 µM | 51.6 ± 4.2 min | >500 min | 104.7 ± 7.0 min | 460 ± 20 µM | – | – | – | – | – | – | 5′-L-Valyl-L-phenylalanyl-floxuridine | – |
| 18.7 ± 1.4 min | 20.5 ± 1.1 min | 290 µM | 9.5 ± 0.5 min | 390 ± 10 µM | 25.1 ± 5.8 min | 223 ± 54 min | 33.5 ± 2.4 min | 440 ± 20 µM | – | – | – | – | – | – | CC[C@H](C)[C@H](N)C(=O)NCC(=O)OC[C@H]1O[C@@H](n2cc(F)c(=O)[nH]c2=O)C[C@@H]1O [5′-L-isoleucyl-L-glycyl-floxuridine, 5′-L-Isoleucyl-L-glycyl-floxuridine] | – |
| 3.9 ± 1.1 min | 4.1 ± 0.1 min | 510 ± 30 µM | 6.7 ± 0.3 min | 3800 ± 600 µM | 3.6 ± 0.8 min | 138 ± 11 min | 23.2 ± 4.1 min | 340 ± 10 µM | – | – | – | – | – | – | CC(C)C[C@H](N)C(=O)NCC(=O)OC[C@H]1O[C@@H](n2cc(F)c(=O)[nH]c2=O)C[C@@H]1O [5′-L-leucyl-L-glycyl-floxuridine, 5′-L-Leucyl-L-glycyl-floxuridine] | – |
| 4.7 ± 2.1 min | 3.2 ± 0.2 min | 2600 ± 160 µM | 82.4 ± 8.7 min | 3510 ± 110 µM | 2.0 ± 0.1 min | – | 83.2 ± 1.7 min | 1450 ± 70 µM | – | – | – | – | – | – | CC(C)C[C@H](N)C(=O)OC[C@H]1O[C@@H](n2cc(F)c(=O)[nH]c2=O)C[C@@H]1O [5′-L-leucyl-floxuridine] | – |
| 4.3 ± 0.9 min | 6.3 ± 0.6 min | 880 ± 220 µM | 9.7 ± 0.8 min | 780 ± 560 µM | 10.2 ± 0.3 min | 119 ± 30 min | 132.1 ± 10.2 min | 790 ± 20 µM | – | – | – | – | – | – | N[C@@H](Cc1ccccc1)C(=O)NCC(=O)OC[C@H]1O[C@@H](n2cc(F)c(=O)[nH]c2=O)C[C@@H]1O [5′-L-phenylalanyl-L-glycyl-floxuridine, 5′-L-Phenylalanyl-L-glycyl-floxuridine] | – |
| 42.8 ± 0.0 min | 103.8 ± 55.5 min | 610 ± 180 µM | 80.6 ± 3.7 min | 660 ± 250 µM | 59.7 ± 1.4 min | >500 min | 233.9 ± 6.6 min | 1200 ± 160 µM | not affected | – | – | – | – | – | N[C@@H](Cc1ccccc1)C(=O)N[C@@H](Cc1ccc(O)cc1)C(=O)OC[C@H]1O[C@@H](n2cc(F)c(=O)[nH]c2=O)C[C@@H]1O [5′-L-phenylalanyl-L-tyrosyl-floxuridine, 5′-L-Phenylalanyl-L-tyrosyl-floxuridine] | – |
| 3.0 ± 0.1 min | 11.1 ± 9.9 min | 1970 ± 90 µM | 62.8 ± 0.8 min | 1990 ± 820 µM | 11.8 ± 1.7 min | >500 min | 187.0 ± 19.0 min | 3710 ± 2130 µM | – | – | – | – | – | – | N[C@@H](Cc1ccccc1)C(=O)OC[C@H]1O[C@@H](n2cc(F)c(=O)[nH]c2=O)C[C@@H]1O [5′-L-phenylalanyl-floxuridine] | – |
